{"source": "ChEMBL document CHEMBL1157311", "about": "“Aurilides B and C, cancer cell toxins from a Papua New Guinea collection of the marine cyanobacterium Lyngbya majuscula” (2006)", "key": {"NCI-H460": {"test_system": "NCI-H460", "experiment": "Cytotoxicity against human NCI-H460 cells after 48 hrs by MTT assay", "format": "functional", "conditions": "NCI-H460, 48 h, read-out: LC50 (the source's name)", "summary_of_the_method": "(§1)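 Cells seeded at 6000/well and grown 24 h, then given test chemicals dissolved in DMSO and diluted in serum-free medium (DMSO under 0.5% final). Viability read by MTT reduction after 48 h exposure; LC50 reported. Method follows Alley et al.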"}, "[1]": {"experiment": "Cytotoxicity against mouse Neuro2a cells after 48 hrs by MTT assay", "format": "functional", "conditions": "N2a, read-out: LC50 (the source's name)", "summary_of_the_method": "as §1"}}}
{"smiles": "CC/C=C(\\C)[C@H]1OC(=O)[C@H](C)N(C)C(=O)[C@H](C(C)C)NC(=O)CN(C)C(=O)[C@H]([C@H](C)CC)N(C)C(=O)[C@H](C(C)C)NC(=O)[C@@H](C(C)C)OC(=O)/C(C)=C/C[C@H](O)[C@@H]1C", "note": "[AURILIDE C]", "values": [{"measurement": "CC50", "setting": "NCI-H460", "value": 130, "unit": "nM"}, {"measurement": "CC50", "setting": "[1]", "value": 50, "unit": "nM"}]}
